# In ChEMBL document CHEMBL1132153, “Antitumor agents. 196. Substituted 2-thienyl-1,8-naphthyridin-4-ones: their synthesis, cytotoxicity, and inhibition of tubulin polymerization” (J Med Chem, 1999):
# How the values were obtained:
# [1] = test system: KB; test: In vitro cytotoxicity against KB human epidermoid carcinoma of the nasopharynx; format: functional; details: read-out: ED50 (the source's name)
# In short: (§1)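 Panel of human tumor lines: KB nasopharyngeal epidermoid, A-549 lung, HCT-8 ileocecal, CAKI-1 renal, MCF-7 breast, SKMEL-2 melanoma. Growth measured by SRB assay and compared with untreated cells.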
# [2] = test system: A549; test: In vitro cytotoxicity against A-549 human lung cancer cells; format: functional; details: read-out: ED50 (the source's name); in short: as §1
# [3] = test system: MCF7; test: In vitro cytotoxicity against MCF-7 human breast cancer cells; format: functional; details: read-out: ED50 (the source's name); in short: as §1
# [4] = test system: RXF 393; test: In vitro growth inhibition of RXF-393 renal cancer cell line.; format: functional; details: Homo sapiens
# [5] = test system: PC-3; test: In vitro growth inhibition of PC-3 prostate cancer cell line.; format: functional; details: Homo sapiens
# [6] = test system: HCT-8; test: In vitro cytotoxicity against HCT-8 human ileocecal cancer cells; format: functional; details: read-out: ED50 (the source's name); in short: as §1
# [7] = test system: OVCAR-3; test: In vitro growth inhibition of OVCAR-3 ovarian cancer cell line.; format: functional; details: Homo sapiens
# [8] = test system: U-251; test: In vitro growth inhibition of U251 CNS cancer cell line.; format: functional; details: Homo sapiens
# [9] = test system: MDA-MB-435; test: In vitro growth inhibition of MDA-MB-435 breast cancer cell line.; format: functional; details: Homo sapiens
# [10] = test system: HL-60; test: In vitro growth inhibition of HL-60 (TB) leukemia cell line; format: functional; details: Homo sapiens
# In short: (§2)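 Human leukemia HL-60(TB) cells exposed to compound in vitro. The read-out is log GI50 in molar units, defined as the log concentration that reduced cell growth to 50% of the level in untreated controls.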
# [11] = test system: NCI-H23; test: In vitro growth inhibition of NCI-H23 non small cell lung cancer cell line.; format: functional; details: Homo sapiens
# [12] = test system: MDA-N; test: In vitro growth inhibition of MDA-N breast cancer cell line.; format: functional; details: Homo sapiens
# [13] = test system: SW-620; test: In vitro growth inhibition of SW-620 colon cancer cell line.; format: functional; details: Homo sapiens
# [14] = test system: SK-MEL-5; test: In vitro growth inhibition of SK-MEL-5 melanoma cell line.; format: functional; details: Homo sapiens
# [15] = target: T1, Tubulin (Bos taurus, UniProt Q6B856+Q862L2+Q862F3); test: Inhibition of tubulin polymerization (ITP); format: functional
# In short: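 Polymerization of electrophoretically homogeneous bovine brain tubulin at 12 µM, run with a range of inhibitor concentrations. IC50 is the concentration inhibiting polymerization by 50%, reported ± SD.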
# [16] = test system: HL-60; test: In vitro growth inhibition of HL-60 (TB) leukemia cell line.; format: functional; details: Homo sapiens; in short: as §2
# [17] = test system: SK-MEL-2; test: In vitro cytotoxicity against SKMEL-2 human melanoma cancer cells; format: functional; details: read-out: ED50 (the source's name); in short: as §1
# [18] = test system: CAKI-1; test: In vitro cytotoxicity against CAKI-1 human renal cancer cells; format: functional; details: read-out: ED50 (the source's name); in short: as §1
# [19] = test system: KB; test: In vitro cytotoxicity against KB-Vin cancer cell line.; format: functional; details: Homo sapiens, read-out: ED50 (the source's name)
# [20] = target: T1, Tubulin; test: Concentration inhibiting tubulin polymerization (ITP); format: functional
# [21] = target: T2, Tubulin (Bos taurus) (UniProt Q6B856+Q862L2+Q862F3); test: Concentration inhibiting [3H]colchicine binding to tubulin, at a concentration of 5 uM; format: protein assay
# In short: (§3)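 Inhibition of [³H]colchicine binding to electrophoretically homogeneous bovine brain tubulin (1 µM). [³H]colchicine and inhibitor each at 5 µM. Result given as % inhibition.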
# [22] = test system: SK-MEL-2; test: In vitro cytotoxicity against SKMEL-2 human melanoma cancer; format: functional; details: read-out: ED50 (the source's name); in short: as §1
# [23] = target: T2, Tubulin (Bos taurus); test: Concentration inhibiting [3H]-colchicine binding to tubulin; format: protein assay; details: concentration not given here; in short: as §3
# [24] = test system: KB; test: In vitro cytotoxicity against KB-Vin cancer cell line; format: functional; details: Homo sapiens, read-out: ED50 (the source's name)
Structure (SMILES),EC50 [1] [nM],EC50 [2] [nM],EC50 [3] [nM],GI50 [4] [nM],GI50 [5] [nM],EC50 [6] [nM],GI50 [7] [nM],GI50 [8] [nM],GI50 [9] [nM],GI50 [11] [nM],GI50 [12] [nM],GI50 [13] [nM],GI50 [14] [nM],IC50 [15] [nM],GI50 [16] [nM],EC50 [18] [nM],further results
Cc1ccc2c(O)cc(-c3ccsc3)nc2n1,6300,> 6300,> 3100,3240,3090,> 3100,5130,3890,490,1860,363,1000,2570,7000,,,GI50 [10]: 2190 nM
Cc1ccc2c(O)cc(-c3cc(C)sc3C)nc2n1,,,,1910,2240,,2820,3470,372,1230,631,1410,661,4800,1550,,
Cc1ccc2c(O)cc(-c3ccco3)nc2n1,> 10000,> 10000,> 20000,,,> 10000,,,,,,,,14000,,> 10000,EC50 [17]: > 10000 nM
Cc1cnc2nc(-c3sccc3C)cc(O)c2c1,1300,2500,1100,4470,5370,1000,3800,9120,324,,676,4170,2040,3800,,> 5000,EC50 [19]: 1900 nM
Cc1ccc2c(O)cc(-c3cc4ccccc4s3)nc2n1,,,,51300,> 100000,,> 100000,> 100000,> 100000,> 100000,> 100000,> 100000,> 100000,> 40000,> 100000,,
Cc1ccc2c(O)cc(-c3ccc(C)s3)nc2n1,,,,195,204,,257,324,23.4,138,22.9,47.9,204,1700,77.6,,
Cc1ccc2c(O)cc(-c3ccc(Br)s3)nc2n1,800,> 3100,> 800,,,> 800,,,,,,,,,,,IC50 [20]: 1500 nM; EC50 [19]: 500 nM; inhibition [21]: 19%; EC50 [17]: > 10000 nM
Cc1cnc2nc(-c3ccc(C)s3)cc(O)c2c1,1100,1300,1100,,,900,,,,,,,,2700,,1250,EC50 [19]: 1100 nM; EC50 [22]: > 2500 nM
Cc1ccc2c(O)cc(-c3ccc(Cl)s3)nc2n1,,,,2040,1580,,2040,1200,380,1000,186,,380,1700,204,,
Cc1ccc2c(O)cc(-c3sc(-c4ccccc4)cc3C)nc2n1,,,,36300,,,21400,,3550,6030,3890,10000,3390,14000,5500,,
Cc1cnc2nc(-c3csc4ccccc34)cc(O)c2c1,27,56,125,,,57,,,,,,,,,,134,IC50 [20]: 910 nM; EC50 [17]: 135 nM; inhibition [23]: 26%
Cc1ccc2c(O)cc(-c3sc4ccccc4c3C)nc2n1,,,,17000,33100,,19500,38900,4790,19500,17000,20000,14800,13000,18600,,
Cc1ccc2c(O)cc(-c3sccc3C)nc2n1,,,,631,245,,661,468,107,145,77.6,145,178,2800,174,,
Cc1ccc2c(O)cc(-c3cccs3)nc2n1,6300,> 6300,> 1600,11200,9330,,30900,17000,2000,4370,1860,2950,6030,6000,2690,,EC50 [24]: 9500 nM
Cc1ccc2c(O)cc(-c3csc4ccccc34)nc2n1,,,,< 10,,,< 10,,< 10,21.9,< 10,< 10,< 10,,< 10,,IC50 [20]: 370 nM; inhibition [21]: 65%
Cc1ccnc2nc(-c3csc4ccccc34)cc(O)c12,40,200,250,,,,,,,,,,,,,> 250,IC50 [20]: 1200 nM; inhibition [23]: 22%
Cc1cc(C)c2c(O)cc(-c3csc4ccccc34)nc2n1,120,300,500,,,,,,,,,,,,,> 500,IC50 [20]: 780 nM; inhibition [23]: 26%
Cc1ccc2c(O)cc(-c3cccnc3)nc2n1,3000,4600,1200,,,2100,,,,,,,,7700,,5000,EC50 [22]: > 10000 nM; EC50 [24]: 2500 nM
